Article PMC5198968 (Cancer Science, 2016)
Values joined by “and” are separate entries in the source; they are usually repeats but may differ in a detail not shown here. Identical values can stand only once. “Also recorded” adds a separate entry of the source.

Tested on: Japanese patients with advanced hepatocellular carcinoma
Experiment: Adverse events
Type: in vivo, human
Summary of the method: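 Oral test compound given twice daily, continuously, in 28-day cycles until progression or unacceptable AEs. Group I had mild liver impairment (Child–Pugh 5–6) and group II moderate impairment (Child–Pugh 7 or raised AST/ALT). AEs were recorded over the observation period and graded by CTCAE v3.0. The treated set was every patient receiving at least one dose, and analyses were descriptive.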

[1] = Group II (moderate liver impairment), 200 mg b.i.d., n = 7
[2] = Group II (moderate liver impairment), all patients, n = 14
[3] = Group II (moderate liver impairment), n = 14, all grades
[4] = Group II (moderate liver impairment), n = 14, grade ≥3

COC(=O)c1ccc2c(c1)NC(=O)/C2=C(\Nc1ccc(N(C)C(=O)CN2CCN(C)CC2)cc1)c1ccccc1 [nintedanib]
Serious AEs [1]: 3 (42.9) n (%) | Serious AEs: Fatal [1]: 1 (14.3) n (%) | Serious AEs: Immediately life-threatening [1]: 1 (14.3) n (%) | Serious AEs: Prolonged hospitalization [1]: 1 (14.3) n (%) | Serious AEs: Required hospitalization [1]: 3 (42.9) n (%) | AEs leading to nintedanib discontinuation [2]: 0 (0.0) n (%) | AEs leading to nintedanib dose reduction [2]: 3 (21.4) n (%) | Any AE [2]: 14 (100.0) n (%) | Investigator-defined drug-related AE [2]: 12 (85.7) n (%) | Other significant AEs (leading to dose reduction or permanent discontinuation of nintedanib) [2]: 3 (21.4) n (%) | Serious AEs [2]: 6 (42.9) n (%) | Serious AEs: Fatal [2]: 2 (14.3) n (%) | Serious AEs: Immediately life-threatening [2]: 1 (7.1) n (%) | Serious AEs: Prolonged hospitalization [2]: 1 (7.1) n (%) | Serious AEs: Required hospitalization [2]: 6 (42.9) n (%) | Abdominal pain (upper abdominal pain for group II) [3]: 2 (14.3) | Any AE [3]: 14 (100) | Ascites [3]: 7 (50.0) | Decreased appetite [3]: 7 (50.0) | Decreased platelet count [3]: 1 (7.1) | Diarrhea [3]: 6 (42.9) | Fatigue [3]: 5 (35.7) | Hyperuricemia [3]: 3 (21.4) | Hypoalbuminemia [3]: 6 (42.9) | Increased ALT [3]: 4 (28.6) | Increased AST [3]: 5 (35.7) | Increased blood bilirubin [3]: 4 (28.6) | Lymphopenia [3]: 2 (14.3) | Malaise [3]: 3 (21.4) | Malignant neoplasm progression [3]: 4 (28.6) | Nausea [3]: 5 (35.7) | Neutropenia [3]: 3 (21.4) | Pyrexia [3]: 4 (28.6) | Vomiting [3]: 3 (21.4) | Abdominal pain (upper abdominal pain for group II) [4]: 0 (0.0) | Any AE [4]: 11 (78.6) | Ascites [4]: 1 (7.1) | Decreased appetite [4]: 0 (0.0) | Decreased platelet count [4]: 0 (0.0) | Diarrhea [4]: 0 (0.0) | Fatigue [4]: 0 (0.0) | Hyperuricemia [4]: 2 (14.3) | Hypoalbuminemia [4]: 1 (7.1) | Increased ALT [4]: 2 (14.3) | Increased AST [4]: 3 (21.4) | Increased blood bilirubin [4]: 0 (0.0) | Lymphopenia [4]: 2 (14.3) | Malaise [4]: 0 (0.0) | Malignant neoplasm progression [4]: 2 (14.3) | Nausea [4]: 0 (0.0) | Neutropenia [4]: 2 (14.3) | Pyrexia [4]: 0 (0.0) | Vomiting [4]: 0 (0.0) | Discontinuation of nintedanib due to AEs (both groups): No patients discontinued nintedanib due to adverse events; also recorded: No patients discontinued nintedanib due to AEs | Drug-related fatal AEs (both groups): No drug‐related fatal AEs were reported | Hypertension at grade ≥3 (both groups): not reported by any patients | Ascites, any grade (group I): 6.3% | Bleeding, incidence (group I): 12.5% | Decreased appetite, any grade (group I): 37.5% | Diarrhea, any grade (group I): 50.0% | Fatigue, any grade (group I): 18.8% | Hand-foot skin reaction (group I): one patient in group I | Hypertension, incidence (group I): 12.5% | Hypoalbuminemia, any grade (group I): 12.5% | Increased AST, any grade (group I): 25.0% | Nausea, any grade (group I): 43.8% | Serious AEs considered drug-related by the investigator (group I): grade 3 immune thrombocytopenic purpura and grade 3 hyponatremia | Thromboembolic events at grade ≥3 (group I): no patients in group I | Thromboembolic events, incidence (group I): 0.0% | Vomiting, any grade (group I): 37.5% | Patients with dose reduction of nintedanib due to AEs (group I (five patients, all on 200 mg)): 31% and 31.3% | Patients with serious AEs (all requiring hospitalization) (group I (four patients)): 25.0% | Patients with adverse events at grade ≥3 (group I (seven patients)): 43.8% | Ascites, any grade (group II): 50.0% | Bleeding at grade ≥3 (group II): no patients in group II | Bleeding, incidence (group II): 14.3% | Decreased appetite, any grade (group II): 50.0% | Diarrhea, any grade (group II): 42.9% | Fatigue, any grade (group II): 35.7% | Hand-foot skin reaction (group II): no patients in group II | Hypertension, incidence (group II): 21.4% | Hypoalbuminemia, any grade (group II): 42.9% | Increased AST, any grade (group II): 35.7% | Nausea, any grade (group II): 35.7% | Serious AEs considered drug-related by the investigator (group II): grade 2 gastroenteritis, grade 3 drug‐induced liver injury, and grade 2 pyrexia | Thromboembolic events, incidence (group II): 7.1% | Vomiting, any grade (group II): 21.4% | Patients with adverse events at grade ≥3 (group II (11 patients)): 78.6% | Thromboembolic events at grade ≥3 (group II (one patient)): 7.1% | Patients with serious AEs (all requiring hospitalization) (group II (six patients)): 42.9% | Patients with dose reduction of nintedanib due to AEs (group II (three patients, one from each dose)): 21% and 21.4%
